Experimental data as given in ChEMBL document CHEMBL1800059, “Spiroindane based amides as potent and selective MC4R agonists for the treatment of obesity” (Bioorg Med Chem Lett, 2010).
pEC50, pIC50: −log10 of the molar value.

What was measured:
[1] = biological target: T1, Melanocortin receptor 4 (Homo sapiens, UniProt P32245); assay: Agonist activity at human MC4R expressed in CHO cells assessed as increase of alpha-MSH-stimulated cAMP release pretreated for 10 mins before alpha-MSH challenge measured after 40 mins; format: functional, cell-based
Outline: (§1)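 Each value is the mean of at least three repeat measurements. Functional read-outs give EC50 with % maximal activation.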

[2] = biological target: T1, Melanocortin receptor 4; assay: Agonist activity at human MC4R expressed in CHO cells assessed as increase of alpha-MSH-stimulated cAMP release pretreated for 10 mins before alpha-MSH challenge measured after 40 mins relative to alpha-MSH; format: functional, cell-based; outline: as §1
[3] = Agonist activity at human MC1bR expressed in CHO cells assessed as increase of alpha-MSH-stimulated cAMP release pretreated for 10 mins before alpha-MSH challenge measured after 40 mins; format: functional, cell-based; outline: as §1
[4] = Agonist activity at human MC1bR expressed in CHO cells assessed as increase of alpha-MSH-stimulated cAMP release pretreated for 10 mins before alpha-MSH challenge measured after 40 mins relative to alpha-MSH; format: functional; outline: as §1
[5] = biological target: T1, Melanocortin receptor 4; assay: Displacement of [125I]-NDP-R-MSH from human MC4R expressed in CHO cells after 1.5 hrs by scintillation counting; format: cell-based; outline: as §1
[6] = Oral bioavailability in Sprague-Dawley rat at 4 mg/kg; format: ADME, organism-based; details: in vivo
[7] = Clearance in Sprague-Dawley rat at 1 mg/kg, iv and 4 mg/kg, po; format: ADME, organism-based; details: in vivo
[8] = Volume of distribution at steady state in Sprague-Dawley rat at 1 mg/kg, iv and 4 mg/kg, po; format: ADME, organism-based; details: in vivo, read-out: Vdss
[9] = Half life in Sprague-Dawley rat at 1 mg/kg, iv and 4 mg/kg, po; format: ADME, organism-based; details: in vivo
[10] = system: Rattus norvegicus; assay: Dose-normalized AUC in Sprague-Dawley rat at 1 mg/kg, iv and 4 mg/kg, po; format: ADME, organism-based; details: in vivo

T1 sequence (P32245 whole entry): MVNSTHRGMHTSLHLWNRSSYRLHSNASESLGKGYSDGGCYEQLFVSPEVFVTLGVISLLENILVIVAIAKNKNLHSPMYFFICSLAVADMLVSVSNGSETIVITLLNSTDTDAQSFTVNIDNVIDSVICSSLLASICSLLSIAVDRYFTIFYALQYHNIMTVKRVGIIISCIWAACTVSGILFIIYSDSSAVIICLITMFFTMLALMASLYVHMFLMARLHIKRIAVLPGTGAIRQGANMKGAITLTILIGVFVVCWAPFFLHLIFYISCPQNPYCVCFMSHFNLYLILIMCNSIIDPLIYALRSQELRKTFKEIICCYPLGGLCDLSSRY

SMILES	pEC50 [1]	Activity [2]	pEC50 [3]	Activity [4]	pIC50 [5]	bioavailability [6]	clearance [7]	Vd [8]	half-life [9]	AUC/dose [10]
CO[C@H]1CCN(C(=O)C(C)(C)[C@H]2CC3(CCN(C(=O)[C@@H]4CN(C(C)(C)C)C[C@H]4c4ccc(F)cc4F)CC3)c3cc(Cl)c(C)cc32)C1	8.92	112%	6.99	71%	8.64					
Cc1cc2c(cc1Cl)C1(CCN(C(=O)[C@@H]3CN(C(C)(C)C)C[C@H]3c3ccc(F)cc3F)CC1)C[C@@H]2C(C)(C)C(=O)N1CC[C@H](O)C1	9.43	88%	7.54	93%	9.05					
Cc1cc2c(cc1Cl)C1(CCN(C(=O)[C@@H]3CN(C(C)(C)C)C[C@H]3c3ccc(F)cc3F)CC1)C[C@@H]2C(C)(C)C(=O)NC(C)(C)CO	8.72	89%	6.66	53%	8.41					
Cc1cc2c(cc1Cl)C1(CCN(C(=O)[C@@H]3CN(C(C)(C)C)C[C@H]3c3ccc(F)cc3F)CC1)C[C@@H]2C(C)(C)C(=O)N1CCCC1	9.00	73%	6.65	60%	8.74					
CCNC(=O)C(C)(C)[C@@H]1CC2(CCN(C(=O)[C@@H]3CN(C(C)(C)C)C[C@H]3c3ccc(F)cc3F)CC2)c2cc(Cl)c(C)cc21	7.49	96%	5.85	26%	7.28					
Cc1cc2c(cc1Cl)C1(CCN(C(=O)[C@@H]3CN(C(C)(C)C)C[C@H]3c3ccc(F)cc3F)CC1)C[C@@H]2C(C)(C)C(=O)NCC(F)(F)F	8.38	89%	6.08	30%	8.27					
Cc1cc2c(cc1Cl)C1(CCN(C(=O)[C@@H]3CN(C(C)(C)C)C[C@H]3c3ccc(F)cc3F)CC1)C[C@@H]2C(C)(C)C(=O)N1CC[C@@H](O)C1	9.60	98%	7.48	71%	9.28					
Cc1cc2c(cc1Cl)C1(CCN(C(=O)[C@@H]3CN(C(C)(C)C)C[C@H]3c3ccc(F)cc3F)CC1)C[C@@H]2C(C)(C)C(=O)NCCF	8.96	84%	6.59	48%	8.59					
Cc1cc2c(cc1Cl)C1(CCN(C(=O)[C@@H]3CN(C(C)(C)C)C[C@H]3c3ccc(F)cc3F)CC1)C[C@@H]2C(C)(C)C(=O)N1CC[C@H](F)C1	9.01	106%	6.69	68%	8.85					
Cc1cc2c(cc1Cl)C1(CCN(C(=O)[C@@H]3CN(C(C)(C)C)C[C@H]3c3ccc(F)cc3F)CC1)C[C@H]2C(C)(C)C(=O)NCC(F)(F)F	6.51	78%		5%	7.03					
CCNC(=O)C(C)(C)[C@H]1CC2(CCN(C(=O)[C@@H]3CN(C(C)(C)C)C[C@H]3c3ccc(F)cc3F)CC2)c2cc(Cl)c(C)cc21	8.85	100%	6.53	50%	8.51					
CNC(=O)C(C)(C)[C@@H]1CC2(CCN(C(=O)[C@@H]3CN(C(C)(C)C)C[C@H]3c3ccc(F)cc3F)CC2)c2cc(Cl)c(C)cc21	7.92	86%	5.86	38%	7.33					
CC(=O)N(C)C(C)(C)[C@H]1CC2(CCN(C(=O)[C@@H]3CN(C(C)(C)C)C[C@H]3c3ccc(F)cc3F)CC2)c2cc(Cl)c(C)cc21	8.37	83%	6.57	41%	8.60					
Cc1cc2c(cc1Cl)C1(CCN(C(=O)[C@@H]3CN(C(C)(C)C)C[C@H]3c3ccc(F)cc3F)CC1)C[C@@H]2C(C)(C)C(=O)N1CC(F)(F)C1	8.37	78%	6.37	46%	8.74	29%	21.8 mL/min/kg	8.88 L/kg	438 min	0.35 µM·h/mg/kg
Cc1cc2c(cc1Cl)C1(CCN(C(=O)[C@@H]3CN(C(C)(C)C)C[C@H]3c3ccc(F)cc3F)CC1)C[C@H]2C(C)(C)C(=O)NC1CC1	7.55	95%	5.95	20%	7.26					
Cc1cc2c(cc1Cl)C1(CCN(C(=O)[C@@H]3CN(C(C)(C)C)C[C@H]3c3ccc(F)cc3F)CC1)C[C@@H]2C(C)(C)C(=O)N1C[C@@H]2C[C@H]1CO2	9.12	96%	7.16	72%	8.80					
Cc1cc2c(cc1Cl)C1(CCN(C(=O)[C@@H]3CN(C(C)(C)C)C[C@H]3c3ccc(F)cc3F)CC1)C[C@@H]2C(C)(C)C(=O)N1CC[C@@H](F)C1	8.96	87%	6.91	69%	8.80					

SMILES	pEC50 [1]	Activity [2]	pEC50 [3]	Activity [4]	pIC50 [5]	bioavailability [6]	clearance [7]	Vd [8]	half-life [9]	AUC/dose [10]
Cc1cc2c(cc1Cl)C1(CCN(C(=O)[C@@H]3CN(C(C)(C)C)C[C@H]3c3ccc(F)cc3F)CC1)C[C@@H]2C(C)(C)C(=O)N1CCC1	9.23	88%	6.62	72%	8.96					
Cc1cc2c(cc1Cl)C1(CCN(C(=O)[C@@H]3CN(C(C)(C)C)C[C@H]3c3ccc(F)cc3F)CC1)C[C@H]2C(C)(C)C(=O)N(C)C	7.28	80%	5.30	17%	7.23					
Cc1cc2c(cc1Cl)C1(CCN(C(=O)[C@@H]3CN(C(C)(C)C)C[C@H]3c3ccc(F)cc3F)CC1)C[C@@H]2C(C)(C)C(=O)NCCO	8.89	100%	7.08	56%	8.59					
Cc1cc2c(cc1Cl)C1(CCN(C(=O)[C@@H]3CN(C(C)(C)C)C[C@H]3c3ccc(F)cc3F)CC1)C[C@@H]2C(C)(C)C(=O)NC(C)C	8.54	92%	6.36	45%	8.23					
CCN(CC)C(=O)C(C)(C)[C@H]1CC2(CCN(C(=O)[C@@H]3CN(C(C)(C)C)C[C@H]3c3ccc(F)cc3F)CC2)c2cc(Cl)c(C)cc21	8.77	81%	6.77	67%	8.59					
CCN(C)C(=O)C(C)(C)[C@H]1CC2(CCN(C(=O)[C@@H]3CN(C(C)(C)C)C[C@H]3c3ccc(F)cc3F)CC2)c2cc(Cl)c(C)cc21	8.80	103%	6.45	69%	8.68					
Cc1cc2c(cc1Cl)C1(CCN(C(=O)[C@@H]3CN(C(C)(C)C)C[C@H]3c3ccc(F)cc3F)CC1)C[C@@H]2C(C)(C)C(=O)NCc1ccccc1	7.38	79%	6.03	29%	7.92					
CNC(=O)C(C)(C)[C@H]1CC2(CCN(C(=O)[C@@H]3CN(C(C)(C)C)C[C@H]3c3ccc(F)cc3F)CC2)c2cc(Cl)c(C)cc21	9.04	94%	6.49	60%	8.59					
Cc1cc2c(cc1Cl)C1(CCN(C(=O)[C@@H]3CN(C(C)(C)C)C[C@H]3c3ccc(F)cc3F)CC1)C[C@@H]2C(C)(C)C(=O)NC(C)(C)C	8.00	76%	5.99	47%	7.92					
CC(=O)NC(C)(C)[C@H]1CC2(CCN(C(=O)[C@@H]3CN(C(C)(C)C)C[C@H]3c3ccc(F)cc3F)CC2)c2cc(Cl)c(C)cc21	8.48	90%	6.59	43%	8.35					
Cc1cc2c(cc1Cl)C1(CCN(C(=O)[C@@H]3CN(C(C)(C)C)C[C@H]3c3ccc(F)cc3F)CC1)C[C@@H]2C(C)(C)C(=O)NC1CCOCC1	8.64	92%	6.59	74%	8.60					
Cc1cc2c(cc1Cl)C1(CCN(C(=O)[C@@H]3CN(C(C)(C)C)C[C@H]3c3ccc(F)cc3F)CC1)C[C@@H]2C(C)(C)C(=O)N1CCOCC1	9.42	94%	7.08	66%	9.07					
Cc1cc2c(cc1Cl)C1(CCN(C(=O)[C@@H]3CN(C(C)(C)C)C[C@H]3c3ccc(F)cc3F)CC1)C[C@@H]2C(C)(C)C(=O)NCC(C)C	7.57	92%	5.69	45%	8.18					
CO[C@@H]1CCN(C(=O)C(C)(C)[C@H]2CC3(CCN(C(=O)[C@@H]4CN(C(C)(C)C)C[C@H]4c4ccc(F)cc4F)CC3)c3cc(Cl)c(C)cc32)C1	9.16	111%	6.99	67%	8.85					
Cc1cc2c(cc1Cl)C1(CCN(C(=O)[C@@H]3CN(C(C)(C)C)C[C@H]3c3ccc(F)cc3F)CC1)C[C@@H]2C(C)(C)C(=O)N1CCC(F)(F)C1	8.42	96%	6.55	54%	8.70					
Cc1cc2c(cc1Cl)C1(CCN(C(=O)[C@@H]3CN(C(C)(C)C)C[C@H]3c3ccc(F)cc3F)CC1)C[C@@H]2C(C)(C)C(=O)NC1CC1	9.10	95%	6.61	50%	8.66					
